Our source for the Ki values is ChEMBL document CHEMBL1123849, “Synthesis and binding affinities of analogues of cholecystokinin-(30-33) as probes for central nervous system cholecystokinin receptors” (J Med Chem, 1987).

Square brackets hold non-standard residues; d marks the D form. Peptide text beside a SMILES is read from it. * marks the point of attachment. sY = N[C@@H](Cc1ccc(OS(=O)(=O)O)cc1)C(=O)O; Boc = CC(C)(C)OC(=O)*

The target of this test is T1, Cholecystokinin receptor (Mus musculus, UniProt O08786+P56481).
T1 sequence (O08786 whole entry): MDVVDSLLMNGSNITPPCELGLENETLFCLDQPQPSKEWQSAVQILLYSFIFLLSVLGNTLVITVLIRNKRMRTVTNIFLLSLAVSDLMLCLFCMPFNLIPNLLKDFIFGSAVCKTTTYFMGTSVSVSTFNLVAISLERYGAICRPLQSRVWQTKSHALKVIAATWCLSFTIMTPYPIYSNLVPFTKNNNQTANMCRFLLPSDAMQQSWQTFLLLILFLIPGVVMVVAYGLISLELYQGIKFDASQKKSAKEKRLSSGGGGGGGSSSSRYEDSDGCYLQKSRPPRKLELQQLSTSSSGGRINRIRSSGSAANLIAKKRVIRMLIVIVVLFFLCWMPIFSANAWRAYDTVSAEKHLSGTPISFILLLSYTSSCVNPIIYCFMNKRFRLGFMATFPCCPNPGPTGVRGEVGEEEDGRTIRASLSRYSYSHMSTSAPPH
T1 sequence (P56481 whole entry): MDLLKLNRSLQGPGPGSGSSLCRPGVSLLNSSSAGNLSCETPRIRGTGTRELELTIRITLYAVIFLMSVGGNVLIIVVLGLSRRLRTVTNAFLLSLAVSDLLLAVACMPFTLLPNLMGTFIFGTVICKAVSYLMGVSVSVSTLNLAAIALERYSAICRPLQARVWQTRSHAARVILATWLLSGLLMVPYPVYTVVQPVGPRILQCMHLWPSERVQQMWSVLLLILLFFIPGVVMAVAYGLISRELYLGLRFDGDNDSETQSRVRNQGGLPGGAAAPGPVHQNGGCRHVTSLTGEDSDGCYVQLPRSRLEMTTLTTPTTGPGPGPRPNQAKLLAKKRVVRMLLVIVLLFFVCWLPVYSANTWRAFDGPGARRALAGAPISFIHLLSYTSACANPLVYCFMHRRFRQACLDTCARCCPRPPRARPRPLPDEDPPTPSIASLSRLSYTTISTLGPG
The experiment in a line: Displacement of [3H]pentagastrin from Cholecystokinin receptor of mouse cerebral cortex. It is filed as tissue-based. A digest of the protocol:
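Radioligand was [3H]-Boc-β-alanyl-CCK-30-33 (pentagastrin), displaced from central CCK receptors in homogenized mouse cerebral cortex.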
A general note: Loss of bound radioactivity is the signal in a displacement assay; it reports binding, not function.
As usually defined, the Ki is a dissociation constant, usually derived from enzyme kinetics or from competition with a known ligand. High values mean weaker binding, low ones tighter binding. Molecule `CSCC[C@H](NC(=O)[C@@H](N)Cc1c[nH]c2ccccc12)C(=O)N[C@@H](CC(=O)O)C(=O)N[C@@H](Cc1ccccc1)C(N)=O` [TETRAGASTRIN] returned a Ki of 0.003 µM.
`CSCC[C@H](NC(=O)[C@H](Cc1c[nH]c2ccccc12)NC(=O)OC(C)(C)C)C(=O)NCC(=O)N[C@@H](Cc1ccccc1)C(N)=O` (Boc-WMGF-NH2): the Ki is 24 µM.
The same measure for `CC(C)(C)OC(=O)N[C@@H](Cc1c[nH]c2ccccc12)C(=O)NCC(=O)N[C@@H](Cc1ccccc1)C(N)=O` (Boc-Trp-Gly-Phe-NH2): 11 µM.
`CSCC[C@H](NC(=O)[C@H](Cc1ccc(OS(=O)(=O)O)cc1)NC(=O)[C@@H](N)CC(=O)O)C(=O)NCC(=O)N[C@@H](Cc1c[nH]c2ccccc12)C(=O)N[C@@H](CCSC)C(=O)N[C@@H](CC(=O)O)C(=O)N[C@@H](Cc1ccccc1)C(N)=O` (stereo in doubt; 1) [SINCALIDE] displayed a Ki of 0.003 µM.
In the case of `CSCC[C@H](NC(=O)[C@H](Cc1c[nH]c2ccccc12)NC(=O)CNC(=O)[C@H](CCSC)NC(=O)[C@@H](N)Cc1ccc(OS(=O)(=O)O)cc1)C(=O)N[C@@H](CC(=O)O)C(=O)N[C@@H](Cc1ccccc1)C(N)=O` (H-[sY]MGWMDF-NH2), the inhibition constant (Ki) was 0.002 µM.
In the case of `CSCC[C@H](NC(=O)[C@H](Cc1c[nH]c2ccccc12)NC(=O)OC(C)(C)C)C(=O)N[C@@H](CC(=O)O)C(=O)N[C@@H](Cc1ccccc1)C(N)=O`, the Ki came to 0.0018 µM. The Ki values of the last two molecules are within 1.5-fold of each other.
With `CSCC[C@H](NC(=O)[C@H](Cc1ccc(OS(=O)(=O)O)cc1)NC(=O)[C@@H](N)CC(=O)O)C(=O)NCC(=O)N[C@@H](Cc1c[nH]c2ccccc12)C(=O)N[C@@H](CCSC)C(=O)N[C@@H](CC(=O)O)C(=O)N[C@@H](Cc1ccccc1)C(N)=O` (stereo in doubt; 2) [SINCALIDE] the figure was 0.18 µM; with `CSCC[C@H](N)C(=O)N[C@@H](CC(=O)O)C(=O)N[C@@H](Cc1ccccc1)C(N)=O` (H-Met-Asp-Phe-NH2), 100 µM; with `CSCC[C@H](NC(=O)[C@H](Cc1c[nH]c2ccccc12)NC(=O)CCNC(=O)OC(C)(C)C)C(=O)N[C@@H](CC(=O)O)C(=O)N[C@@H](Cc1ccccc1)C(N)=O` [PENTAGASTRIN], 0.0006 µM.
The same measure for `CC(C)(C)OC(=O)N[C@@H](Cc1c[nH]c2ccccc12)C(=O)NCC(=O)N[C@@H](CC(=O)O)C(=O)N[C@@H](Cc1ccccc1)C(N)=O` (Boc-WGDF-NH2): 1.6 µM; for `CC(C)(C)OC(=O)N[C@@H](Cc1c[nH]c2ccccc12)C(=O)NCCC(=O)NC(Cc1ccccc1)C(N)=O` (stereo partly specified): 45 µM.
